From ChEMBL document CHEMBL1141534, “Synthesis of all stereoisomers of 3-hydroxypipecolic acid and 3-hydroxy-4,5-dehydropipecolic acid and their evaluation as glycosidase inhibitors” (Bioorg Med Chem Lett, 2008) come the findings set out here.

Assay [1] addresses T1, Beta-glucuronidase (Bos taurus) (UniProt A3KMY8).
T1 sequence (whole entry): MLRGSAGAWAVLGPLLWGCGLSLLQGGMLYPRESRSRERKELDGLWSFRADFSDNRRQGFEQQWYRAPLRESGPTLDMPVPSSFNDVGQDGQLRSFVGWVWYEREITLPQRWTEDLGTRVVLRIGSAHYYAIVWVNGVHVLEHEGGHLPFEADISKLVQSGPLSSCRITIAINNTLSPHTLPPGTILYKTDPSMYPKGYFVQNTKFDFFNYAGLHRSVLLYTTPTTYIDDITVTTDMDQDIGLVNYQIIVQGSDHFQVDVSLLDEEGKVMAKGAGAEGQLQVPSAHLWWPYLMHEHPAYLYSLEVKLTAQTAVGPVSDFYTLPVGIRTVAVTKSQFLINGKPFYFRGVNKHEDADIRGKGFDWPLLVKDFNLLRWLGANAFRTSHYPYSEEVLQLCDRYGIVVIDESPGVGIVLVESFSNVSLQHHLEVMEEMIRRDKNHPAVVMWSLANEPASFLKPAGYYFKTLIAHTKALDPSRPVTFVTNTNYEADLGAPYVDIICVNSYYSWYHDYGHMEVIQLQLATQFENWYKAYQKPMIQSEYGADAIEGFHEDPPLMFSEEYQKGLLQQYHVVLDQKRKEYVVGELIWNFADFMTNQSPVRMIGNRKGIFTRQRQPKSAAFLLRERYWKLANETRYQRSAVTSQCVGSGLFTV
The assay can be described thus: Inhibition of bovine liver beta-glucuronidase. The arrangement: concentration or dose not given beside the values. The conditions noted are these: concentration not given here. Summed up: (§1)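 Enzyme activity was measured with the matching p-nitrophenyl glycoside as substrate at 10 mM, at each enzyme's optimum pH, with a suitable amount of enzyme per reaction. For line 4, the α-N-acetylgalactosaminidase came from chicken liver.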

In assay [2] the test system is Escherichia coli. In words: Inhibition of Escherichia coli beta-glucuronidase. Set-up: concentration or dose not given beside the values. To be noted: concentration not given here. An outline of the steps:
as §1

The species entered for assay [3] is Bos taurus. The assay can be described thus: (§2) Inhibition of bovine kidney beta-N-acetylglucosaminidase. Set-up: concentration or dose not given beside the values. The conditions noted are these: concentration not given here. An outline of the steps:
as §1

For assay [4], the system named is alpha-N-acetylgalactosaminidase (Gallus gallus). In words: Inhibition of chick liver alpha-N-acetylgalactosaminidase. The arrangement: concentration or dose not given beside the values. To be noted: concentration not given here.
Assay [5] can be described thus: as §2. Set-up: species or system Bos taurus. Summed up:
as §1

With `O=C(O)[C@@H]1NCC=C[C@H]1O`, the inhibition in assay [1] was 0.2%; in assay [2], 0.9%; in assay [3] it was 15%; in assay [4], 3.2%.

As to `O=C(O)[C@H]1NCC=C[C@@H]1O`, the inhibition was found to be 19% in assay [1], 2% in assay [2], 58% in assay [3] and 25% in assay [4]. This compound displayed a half-inhibitory concentration (IC50) in assay [5] of 720 µM.

As to `O=C(O)[C@H]1NCCC[C@H]1O`, the inhibition was found to be 0.18% in assay [1], 24% in assay [2], 20% in assay [3] and 2.5% in assay [4].

Turning to `O=C(O)[C@@H]1NCCC[C@H]1O`, the inhibition in assay [1] was 0.62%; in assay [2], 20%; in assay [3], 32%; in assay [4], 1.3%.

Consider `O=C(O)[C@H]1NCCC[C@@H]1O`, for which the inhibition in assay [1] was 0.89%; in assay [2], 31%; in assay [3], 38%; in assay [4], 5.2%.

For the compound `O=C(O)[C@@H]1NCC=C[C@@H]1O`, the inhibition was 10% in assay [1], 0.9% in assay [2], 0.8% in assay [3] and 1.3% in assay [4].

`O=C(O)[C@@H]1NCCC[C@@H]1O`: the inhibition was 15% in assay [1], 23% in assay [2], 47% in assay [3] and 3.2% in assay [4].

As for `O=C(O)[C@H]1NCC=C[C@H]1O`, the inhibition in assay [1] amounted to 8.6%; in assay [2], 3.3%; in assay [3], 7.3%; in assay [4], 0.2%.
